We go through 14 compounds from ChEMBL document CHEMBL1133161 (J Med Chem, 2000).

In assay [1] the target is Monoamine transporters; Norepinephrine & serotonin (Rattus norvegicus) (UniProt P31652+Q9WTR4). Put plainly: Relative affinity for norepinephrine over 5-HT transporters. The assay is classed as protein assay. A digest of the protocol: (§1)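 Selectivity ratios calculated from Ki values of the rat synaptosomal [3H]DA, [3H]NE and [3H]5-HT uptake inhibition assays.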
For assay [2], the species on record is Rattus norvegicus. Put plainly: Compound was evaluated for its ability to antagonizing norepinephrine (NE) high affinity uptake was determined using [3H]NE on synaptosomes prepared from rat occipital cortices. The assay is classed as functional. To be noted: Brain. A digest of the protocol: (§2)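 Rat parietal and occipital cortex P2 synaptosomes in ice-cold modified KRH buffer; preincubated with drug 30 min at 37 °C, then [3H]NE 8-10 nM added for 5 min. Stopped with cold Na-free glucosamine buffer, then filtered; scintillation counting. Specific uptake defined with 3 µM desipramine. Ki from IC50 using Km 54 nM. Six drug concentrations in triplicate, 2-5 experiments.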

For assay [3], the target named is Sodium-dependent serotonin transporter (Rattus norvegicus, UniProt P31652). In words: Inhibition of [3H]5-HT uptake by Serotonin transporter of rat midbrain or parietal synaptosomes. Type of assay: subcellular, Brain. The method in brief:
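Rat midbrain P2 synaptosomes in modified KRH buffer; preincubated with drug 30 min at 37 °C, then [3H]5-HT 4-5 nM for 5 min. Stopped with cold Na-free glucosamine buffer, then filtered; scintillation counting. […] Ki from IC50 using Km 53 nM. Six drug concentrations in triplicate, 2-5 experiments.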

For assay [4], the target named is Norepinephrine transporter (Rattus norvegicus, UniProt Q9WTR4). Put plainly: Inhibition of [3H]NE uptake by Norepinephrine transporter of rat occipital cortex synaptosomes. Type of assay: subcellular, Brain. The method in brief: as §2
For assay [5], the species on record is Rattus norvegicus. Put plainly: Compound was evaluated for its ability to inhibit the uptake of dopamine(DA) into nerve ending using [3H]DA on synaptosomes obtained from dissected rat striata. Type of assay: functional. The note with it: Brain.
The species named for assay [6] is Rattus norvegicus. Put plainly: Compound was evaluated for its ability to antagonizing serotonin high affinity uptake was determined using [3H]5-HT on synaptosomes prepared from rat midbrain or parietal cortices. Type of assay: functional. The note with it: Brain.
For assay [7], the target named is Monoamine transporters; serotonin & dopamine (Rattus norvegicus) (UniProt P31652+P23977). Put plainly: Relative affinity for dopamine over 5-HT transporters. Type of assay: protein assay. The method in brief: as §1
Assay [8] deals with Sodium-dependent dopamine transporter (Rattus norvegicus, UniProt P23977). In words: Inhibition of [3H]DA uptake by dopamine transporter of rat striata synaptosomes. The assay is classed as subcellular, Brain. The method in brief: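 Rat striatum homogenised in 0.32 M sucrose, P2 synaptosomes resuspended in KRH buffer; preincubated with drug 30 min at 37 °C, then [3H]DA 3-5 nM final for 5 min. Stopped with cold Na-free glucosamine buffer, then filtered; scintillation counting. Six concentrations in triplicate, 2-5 experiments.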

The species named for assay [9] is Rattus norvegicus. Put plainly: Compound was evaluated for its ability to antagonizing norepinephrine (NE), high affinity uptake was determined using [3H]NE on synaptosomes prepared from rat occipital cortices. The note with it: Brain.

As a reminder, the IC50 is the concentration that inhibits the measured activity by half. A higher IC50 goes with weaker potency in that assay. Usually Ki stands for the dissociation constant of the complex between target and ligand, obtained from inhibition or displacement. Read a high Ki as weaker binding.

“And” between values parts separate entries of the source, which are not always exact repeats. Equal values may be shown once.

Sequence of Sodium-dependent serotonin transporter (P31652 whole entry): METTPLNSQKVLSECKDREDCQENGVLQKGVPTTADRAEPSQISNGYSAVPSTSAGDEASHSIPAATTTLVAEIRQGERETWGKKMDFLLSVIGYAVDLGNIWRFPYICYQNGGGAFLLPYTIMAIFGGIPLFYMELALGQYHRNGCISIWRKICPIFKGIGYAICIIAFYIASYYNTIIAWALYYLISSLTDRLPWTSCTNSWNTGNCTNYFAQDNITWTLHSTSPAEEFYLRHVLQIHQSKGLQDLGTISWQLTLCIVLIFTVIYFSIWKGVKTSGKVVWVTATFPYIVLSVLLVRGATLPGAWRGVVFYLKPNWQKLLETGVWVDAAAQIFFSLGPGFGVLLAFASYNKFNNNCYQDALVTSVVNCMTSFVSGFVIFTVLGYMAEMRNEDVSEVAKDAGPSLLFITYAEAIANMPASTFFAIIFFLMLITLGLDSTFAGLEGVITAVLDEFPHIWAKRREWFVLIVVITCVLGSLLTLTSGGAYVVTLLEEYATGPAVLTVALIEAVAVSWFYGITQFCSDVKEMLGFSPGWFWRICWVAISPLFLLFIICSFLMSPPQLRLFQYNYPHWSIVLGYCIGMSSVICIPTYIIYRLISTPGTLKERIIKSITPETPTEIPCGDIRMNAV
Sequence of Sodium-dependent dopamine transporter (P23977 whole entry): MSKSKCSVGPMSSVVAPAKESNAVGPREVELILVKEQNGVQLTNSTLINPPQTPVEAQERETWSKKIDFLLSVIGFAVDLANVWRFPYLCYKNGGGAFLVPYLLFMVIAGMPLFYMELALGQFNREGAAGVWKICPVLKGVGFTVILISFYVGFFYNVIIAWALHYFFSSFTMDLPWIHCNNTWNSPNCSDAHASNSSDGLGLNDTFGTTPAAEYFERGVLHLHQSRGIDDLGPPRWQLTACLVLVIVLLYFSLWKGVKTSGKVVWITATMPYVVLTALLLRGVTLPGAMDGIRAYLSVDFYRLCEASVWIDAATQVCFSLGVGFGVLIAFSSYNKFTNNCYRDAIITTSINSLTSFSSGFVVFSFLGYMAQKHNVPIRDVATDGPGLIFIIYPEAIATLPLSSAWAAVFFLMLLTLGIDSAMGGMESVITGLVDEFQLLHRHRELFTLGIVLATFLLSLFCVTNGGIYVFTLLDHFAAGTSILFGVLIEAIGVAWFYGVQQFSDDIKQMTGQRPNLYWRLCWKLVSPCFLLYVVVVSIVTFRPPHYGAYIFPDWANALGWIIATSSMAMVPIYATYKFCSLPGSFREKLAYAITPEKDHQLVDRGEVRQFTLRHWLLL
Sequence of Monoamine transporters; serotonin & dopamine (Rattus norvegicus) (P23977 whole entry, looked up): as the sequence (P23977 whole entry) above
Sequence of Monoamine transporters; serotonin & dopamine (Rattus norvegicus) (P31652 whole entry, looked up): as the sequence (P31652 whole entry) above
Sequence of Norepinephrine transporter (Q9WTR4 whole entry): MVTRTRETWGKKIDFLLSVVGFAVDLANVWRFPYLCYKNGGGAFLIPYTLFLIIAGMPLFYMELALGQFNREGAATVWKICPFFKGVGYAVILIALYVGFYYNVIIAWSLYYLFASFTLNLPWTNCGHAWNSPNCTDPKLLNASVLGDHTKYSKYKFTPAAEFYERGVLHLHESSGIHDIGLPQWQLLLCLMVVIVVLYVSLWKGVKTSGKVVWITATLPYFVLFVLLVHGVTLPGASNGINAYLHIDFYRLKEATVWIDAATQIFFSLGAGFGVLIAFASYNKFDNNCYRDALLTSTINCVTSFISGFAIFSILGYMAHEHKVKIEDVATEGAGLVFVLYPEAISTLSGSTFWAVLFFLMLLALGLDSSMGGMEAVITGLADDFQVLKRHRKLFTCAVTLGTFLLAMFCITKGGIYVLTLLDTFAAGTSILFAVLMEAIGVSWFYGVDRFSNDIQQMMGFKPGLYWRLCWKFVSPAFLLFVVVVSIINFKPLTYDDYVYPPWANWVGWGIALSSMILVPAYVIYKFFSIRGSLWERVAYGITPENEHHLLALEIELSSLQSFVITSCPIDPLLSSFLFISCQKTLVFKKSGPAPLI

Regarding `CCc1ccc([C@H]2CCN(C)CC2C(=O)OC)cc1` (stereo partly specified), the Ratio is over 4 in assay [1] and over 6 in [7]. The IC50 in assay [2] is over 1.3 µM; in [5], over 1.8 µM; in assay [6], 0.275 µM. Besides, the Ki was 0.255 µM in [3], over 1.1 µM in assay [4] and over 1.7 µM in assay [8].
For the compound `COC(=O)[C@@H]1CN(C)CC[C@H]1c1ccc2ccccc2c1`, the Ratio worked out at 0.14 in assay [1] and 0.45 in [7]. The Ki in [3] came out at 0.192 µM; in assay [4] it was 0.027 µM; in assay [8] it was 0.087 µM. The IC50 in [5] turned out to be 0.094 µM; in assay [6] it was 0.209 µM.
Turning to `COC(=O)[C@@H]1CN(C)CC[C@@H]1c1cccc2ccccc12`, the Ratio in [1] was determined as 2.8; in assay [7] it was 3. Besides, the IC50 is 0.337 µM in [2], 0.326 µM in [5] and 0.113 µM in [6]. The figures for the Ki in [3], in assay [4] and in [8] were 0.101 µM, 0.281 µM and 0.304 µM, respectively.
`C=CCc1ccc([C@H]2CCN(C)C[C@H]2C(=O)OC)cc1`: the Ratio is over 3.5 in assay [1] and 3.1 in assay [7]. In addition, the IC50 in [2] was over 1.2 µM; in assay [5], over 1 µM; in [6] it was 0.334 µM. For the same compound, the results for the Ki in [3], in [4] and in [8] were 0.309 µM, over 1 µM and 0.964 µM, respectively.
Turning to `C=Cc1ccc([C@H]2CCN(C)C[C@H]2C(=O)OC)cc1`, the IC50 in assay [2] was 0.204 µM; in [6], 0.155 µM. The Ki stood at 0.138 µM in assay [3] and 0.175 µM in assay [4].
On to `C#Cc1ccc([C@H]2CCN(C)C[C@H]2C(=O)OC)cc1`, for which the Ratio in assay [1] turned out to be 2.1; in [7], 1.1. In addition, the IC50 in assay [2] stood at 0.399 µM; in assay [5], 0.213 µM; in [6] it was 0.189 µM. In addition, the Ki in assay [3] came to 0.175 µM; in [4], 0.364 µM; in [8] it was 0.187 µM.
`COC(=O)[C@H]1CN(C)CC[C@@H]1c1ccc2ccccc2c1`: the Ratio in [1] worked out at 5.7; in assay [7] it was 22.6. Besides, the results for the Ki in assay [3], in [4] and in [8] were 0.042 µM, 0.241 µM and 0.947 µM, respectively. Further, the IC50 in assay [5] is over 1 µM; in assay [6], 0.046 µM.
With `COC(=O)[C@@H]1CNCC[C@H]1c1ccc2ccccc2c1`, the Ratio in assay [1] amounted to 8.6; in assay [7], 26. The IC50 in assay [2] amounted to 0.034 µM; in assay [5], 0.097 µM; in [6] it was 0.0039 µM. Also, the inhibition constant (Ki) in [3] amounted to 0.0035 µM; in [4] it was 0.03 µM; in [8] it was 0.09 µM.
In the case of `COC(=O)[C@H]1CN(C)CC[C@H]1c1ccc2ccccc2c1`, the Ratio in [1] worked out at 3.2; in assay [7], 23. Also, the Ki in [3] was found to be 0.012 µM; in assay [4], 0.038 µM; in assay [8], 0.271 µM. Moreover, the values for the IC50 in assay [5] and in assay [6] were 0.293 µM and 0.013 µM, respectively.
With `COC(=O)[C@H]1[C@@H](OC(=O)c2ccccc2)C[C@@H]2CC[C@H]1N2C` [COCAINE], the IC50 in [9] was determined as 0.127 µM.
In the case of `COC(=O)[C@@H]1CN(C)CC[C@@H]1c1ccc2ccccc2c1`, the figures for the Ki in assay [3], in [4] and in assay [8] were 0.0076 µM, 0.034 µM and 0.021 µM, respectively. For the same compound, the IC50 in assay [5] turned out to be 0.023 µM; in [6], 0.0082 µM. For the same compound, in [7], the Ratio is 2.8 and 4.5.
For the compound `COC(=O)[C@@H]1CN(C)CC[C@@H]1c1ccc(-c2ccccc2)cc1`, the Ratio in assay [1] was determined as 3.3; in [7] it was 2.8. Also, the IC50 is 0.239 µM in assay [2], 0.184 µM in assay [5] and 0.067 µM in assay [6]. Moreover, the values for the Ki in assay [3], in assay [4] and in assay [8] were 0.062 µM, 0.203 µM and 0.173 µM, respectively.
With `CNCCC(Oc1ccc(C(F)(F)F)cc1)c1ccccc1` (stereo unspecified) [FLUOXETINE], the IC50 in assay [2] was 0.193 µM; in assay [5], over 4.5 µM; in [6], 0.0081 µM.
For `COC(=O)[C@@H]1CN(C)CC[C@@H]1c1ccc(Cl)cc1`, the Ratio in assay [1] was 0.23; in [7], 0.18. Further, the IC50 in assay [2] came out at 0.101 µM; in [5], 0.075 µM; in assay [6], 0.44 µM. In addition, the Ki was 0.391 µM in assay [3], 0.088 µM in assay [4] and 0.069 µM in assay [8].
